Experimental findings from ChEMBL document CHEMBL4382237, “Design, Synthesis, and Biological Evaluation of 2-Nitroimidazopyrazin-one/-es with Antitubercular and Antiparasitic Activity” (J Med Chem, 2018) are described below.

≈ marks a conversion by molar mass, not a printed value. Calls of active or inactive are those of the source. No cut-off for these calls is given here.

Data set [1] has as its system Giardia intestinalis. As to the kind of experiment: Antiparasitic activity against Giardia lamblia WB trophozoites after 24 to 48 hrs by CellTiter-Glo luminescent cell viability assay. The conditions noted are these: Giardia duodenalis. In general terms: In ATP-based viability assays light output follows the ATP content of the culture.
Data set [2] relates to Mycobacterium tuberculosis. Nature of the data set: Antibacterial activity against Mycobacterium tuberculosis H37Rv after 5 days under normoxic condition by resazurin dye-based fluorescence assay. In kind it is functional, organism-based. Summed up:
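H37Rv grown in 7H9/ADC/glycerol/Tyloxapol to mid-exponential phase, diluted to OD600 0.001 (~2 x 10^4 CFU/mL) in 7H9S with serially diluted compound. Incubated 5 days at 37 °C, then resazurin and Tween-80 added. Fluorescence (ex 530/em 590 nm) read after 24 h, normalised to no-drug and no-bacteria wells.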
A general note: Resazurin is reduced to fluorescent resorufin, in cell work by metabolically active cells.

The test system of data set [3] is Mycobacterium tuberculosis. Nature of the data set: Antibacterial activity against non-replicating Mycobacterium tuberculosis H37Rv after 5 days under hypoxic condition by resazurin dye-based fluorescence assay. In kind it is functional. Particulars: 120 h. In a few lines:
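Same H37Rv inoculum (OD600 0.001, ~2 x 10^4 CFU/mL) in 7H9S with serially diluted compound. Plates held 5 days at 0.1% oxygen, then resazurin plus Tween-80 added.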

Data set [4] concerns Trypanosoma brucei brucei. As to the kind of experiment: Antiparasitic activity against bloodstream form of Trypanosoma brucei brucei strain 427 after 48 hrs by resazurin dye-based assay. In kind it is functional, organism-based. The conditions noted are these: for IC50: strain 427, 48 h.
In data set [5] the test system is Entamoeba histolytica. Nature of the data set: Antiparasitic activity against Entamoeba histolytica HM-1:IMSS trophozoites assessed as inhibition of parasitic growth at 50 uM after 24 to 48 hrs by CellTiter-Glo luminescent cell viability assay relative to control. Format: functional. The conditions noted are these: read-out: GI. Summed up:
(§1)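 Axenic trophozoites were kept in TYI-S-33 with penicillin (100 U/mL) and streptomycin (100 µg/mL) and harvested in log phase. 5000 parasites per well were exposed to a final 8-point two-fold series of 0.39–50 µM, from 10 mM DMSO stocks. Plates were incubated 24–48 h at 37 °C under anaerobic conditions. ATP luminescence viability was read in triplicate. Percent inhibition is given at the highest concentration tested.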

For data set [6] the following is noted: buffer, 24 h, 200 µM.
For data set [7] the following is noted: buffer, pH 7.4, 24 h, 200 µM.
Data set [8] is described as follows: physchem. The conditions noted are these: water.
Data set [9] is described as follows: physchem. Particulars: PBS, pH 7.4.
For the next data set, the system named is Clostridioides difficile. Nature of the data set: Antibacterial activity against Clostridium difficile 630 ATCC BAA-1382 by broth microdilution assay. Format: functional. In a few lines:
(§2)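 Broth microdilution run essentially per an earlier report. MIC taken as the lowest concentration with no visible growth. Replicates typically agreed within one 2-fold dilution. The median MIC is reported, with a range where the median fell between two tested concentrations.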
(In general: Broth dilution looks for growth in wells or tubes with falling amounts of substance.)

Data set [10] is described as follows: Metabolic stability in human liver microsomes assessed as parent compound remaining at 3 uM after 2 hrs by LC-MS/MS analysis.
A short description of data set [11]: Metabolic stability in CD-1 mouse liver microsomes assessed as parent compound remaining at 3 uM after 2 hrs by LC-MS/MS analysis.
Data set [12] can be described thus: Metabolic stability in human plasma assessed as parent compound remaining at 3 uM after 2 hrs by LC-MS/MS analysis.
A short description of data set [13]: Metabolic stability in CD-1 mouse plasma assessed as parent compound remaining at 3 uM after 2 hrs by LC-MS/MS analysis.
A short description of data set [14]: Protein binding in human plasma at 5 uM after 30 mins by LC-MS/MS analysis based ultrafiltration method. Particulars: 0.5 h.
Data set [15] can be described thus: Apparent permeability across apical to basolateral side in human Caco2 cells at 2 uM after 2 hrs by lucifer yellow dye-based LC-MS/MS analysis. The conditions noted are these: caco-2, 2 h.
A short description of data set [16]: Apparent permeability across basolateral to apical side in human Caco2 cells at 2 uM after 2 hrs by lucifer yellow dye-based LC-MS/MS analysis. Particulars: caco-2, 2 h.
The nature of data set [17]: Apparent permeability across apical to basolateral side in human Caco2 cells assessed as mean drug recovery at 2 uM after 2 hrs by lucifer yellow dye-based LC-MS/MS analysis. The conditions noted are these: caco-2, 2 h.
Data set [18] in a line: Apparent permeability across basolateral to apical side in human Caco2 cells assessed as mean drug recovery at 2 uM after 2 hrs by lucifer yellow dye-based LC-MS/MS analysis. Particulars: Caco-2.
Data set [19] concerns Entamoeba histolytica. Nature of the data set: Antiparasitic activity against Entamoeba histolytica HM-1:IMSS trophozoites after 24 to 48 hrs by CellTiter-Glo luminescent cell viability assay. Format: functional, organism-based. In a few lines: as §1
Data set [20] deals with Giardia intestinalis. Nature of the data set: Antiparasitic activity against Giardia lamblia WB trophozoites after 24 to 48 hrs by CellTiter-Glo luminescent cell viability assay. The conditions noted are these: Giardia duodenalis.
In data set [21] the test system is Mycobacterium tuberculosis. As to the kind of experiment: Antibacterial activity against non-replicating Mycobacterium tuberculosis H37Rv assessed as inhibition of bacterial growth at 0.125 to 8 ug/ml after 5 days under hypoxic condition by resazurin dye-based fluorescence assay relative to control. In kind it is functional.
The subject of a further data set is Staphylococcus aureus. Nature of the data set: Antibacterial activity against methicillin-resistant Staphylococcus aureus ATCC […] by broth microdilution assay. In kind it is functional.
Another data set has as its system Escherichia coli. As to the kind of experiment: Antibacterial activity against Escherichia coli ATCC 25922 by broth microdilution assay. Format: functional. Summed up: as §2
Another data set concerns Klebsiella pneumoniae. Nature of the data set: Antibacterial activity against Klebsiella pneumoniae 700603 by broth microdilution assay. In kind it is functional. Summed up:
as §2

In another data set the test system is Acinetobacter baumannii. Nature of the data set: Antibacterial activity against Acinetobacter baumannii ATCC 19606 by broth microdilution assay. Format: functional. Particulars: ATCC 19606 = CIP 70.34 = JCM 6841. In a few lines:
as §2

The subject of another data set is Pseudomonas aeruginosa. Nature of the data set: Antibacterial activity against Pseudomonas aeruginosa ATCC 27853 by broth microdilution assay. In kind it is functional. In a few lines: as §2
The next data set deals with Candida albicans. Nature of the data set: Antifungal activity against Candida albicans ATCC 90028 by broth microdilution assay. Format: functional. Summed up:
as §2

The test system of a further data set is Cryptococcus neoformans. As to the kind of experiment: Antifungal activity against Cryptococcus neoformans H99 ATCC […] broth microdilution assay. Format: functional. The conditions noted are these: var. grubii H99 ATCC 208821. In a few lines: as §2
For a further data set, the system named is HEK293. As to the kind of experiment: Cytotoxicity against HEK293 cells after 24 hrs by resazurin dye-based fluorescence assay. Format: cell-based. The conditions noted are these: human, hek293, 24 h. Summed up: (§3)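 HEK293 (3000/well) and HepG2 (5000/well) were grown 24 h in DMEM with 10% FBS at 37 °C, 5% CO2. Cells were then exposed 24 h to a dilution series up to 100 µM (0.5% DMSO). 5 µM resazurin was added for 2 h, read at ex 560/em 590. 1% Triton X-100 served as lysis control. CC50 was derived from the curves.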

For the next data set, the system named is HepG2. As to the kind of experiment: Cytotoxicity against human HepG2 cells after 24 hrs by resazurin dye-based fluorescence assay. In kind it is cell-based. The conditions noted are these: hepg2, 24 h. Summed up:
as §3

For orientation: MIC means the lowest concentration that inhibits growth of the organism. For orientation: solubility (kinetic) means the concentration staying in solution when a stock, usually in DMSO, is diluted into the medium. `CC(=O)OCCn1c(C)cn2cc([N+](=O)[O-])nc2c1=O`: the IC50 in the data set on Giardia intestinalis [1] was 50 µM; in the data set with Giardia intestinalis [1] (read-out: pIC50 (converted)), 50.1 µM; in data set [4] (read-out: IC50) it was 0.65 µM; in data set [4] (read-out: pIC50 (converted)) it was 0.631 µM. The minimum inhibitory concentration (MIC) in [2] and in [3] was more than 32 µg/mL in each case. Besides, the inhibition of growth at 50 µM with Entamoeba histolytica [5] stood at 41%. Besides, the “log(Kinetic_solubility)” value in [6] and in data set [7] was more than -4 in each case. Also, the kinetic solubility at 24 h, 200 µM in “physchem [8]” and in “physchem [9]” was 100 to 200 µM (≈ 28 to 56 µg/mL) in each case.

As a reminder, the Papp is the rate of passage across a membrane or cell layer, normalised by area and donor concentration. `O=c1c2nc([N+](=O)[O-])cn2ccn1Cc1ccc(OC(F)(F)F)cc1` showed a minimum inhibitory concentration (MIC) against Clostridioides difficile of more than 64 µg/mL. Besides, the Stability in [10], in data set [11], in data set [12] and in [13] was more than 99% each time. Also, in [14], the PPB is 98%. The apparent permeability (Papp) is 25 ×10⁻⁶ cm/s in data set [15] and 22 ×10⁻⁶ cm/s in data set [16]. In addition, the Drug recovery in data set [17] is given as 83%. Besides, the recovery at 2 h, 2 µM in [18] amounted to 97%.

Regarding `O=c1c2nccn2ccn1Cc1ccc(F)cc1`, the outcome (in the data set with Entamoeba histolytica [19]; in data set [4]; with Giardia intestinalis [20]) was inactive.

In the case of `Cc1ccc(Cn2c(C)c(C)n3cc([N+](=O)[O-])nc3c2=O)cc1`, the IC50 is 5.2 µM in the data set on Giardia intestinalis [1]; 5.01 µM in the data set on Giardia intestinalis [1] (read-out: pIC50 (converted)); 33 µM with Entamoeba histolytica [19] (read-out: IC50); 31.6 µM in the data set with Entamoeba histolytica [19] (read-out: pIC50 (converted)); 0.25 µM in data set [4] (read-out: IC50); 0.251 µM in data set [4] (read-out: pIC50 (converted)). Moreover, the MIC in [2] turned out to be 2 µg/mL (≈ 6.4 µM); in [3], 4 µg/mL (≈ 12.8 µM). Further, the “log(Kinetic_solubility)” value in [6] and in data set [7] was less than -5 each time. Further, in the data set “physchem [9]”, the kinetic solubility at 24 h, 200 µM was less than 10 µM.

Take `CC(=O)OCCn1c(-c2ccccc2)cn2cc([N+](=O)[O-])nc2c1=O`: the IC50 is 11 µM in the data set with Giardia intestinalis [1]; 10 µM with Giardia intestinalis [1] (read-out: pIC50 (converted)); 34 µM with Entamoeba histolytica [19] (read-out: IC50); 31.6 µM with Entamoeba histolytica [19] (read-out: pIC50 (converted)); 0.86 µM in [4] (read-out: IC50); 0.794 µM in data set [4] (read-out: pIC50 (converted)). This compound also returned an MIC in [3] of more than 32 µg/mL. For the same compound, the “log(Kinetic_solubility)” value in data set [6] and in [7] was more than -4 each time. Moreover, the kinetic solubility at 24 h, 200 µM in the data set “physchem [8]” and in “physchem [9]” was more than 100 µM throughout.

Usually CC50 stands for the concentration at which the toxic effect on the cells reaches its halfway point. As to `Cc1cccc(Cn2ccn3cc([N+](=O)[O-])nc3c2=O)c1`, the IC50 in the data set with Giardia intestinalis [1] is 9 µM; with Giardia intestinalis [1] (read-out: pIC50 (converted)), 10 µM; in [4] (read-out: IC50), 5.4 µM; in data set [4] (read-out: pIC50 (converted)), 5.01 µM. For the same compound, the MIC was 0.06 µg/mL (≈ 0.211 µM) in data set [2]; more than 32 µg/mL in the data set with Staphylococcus aureus; more than 32 µg/mL in the data set with Escherichia coli; more than 32 µg/mL with Klebsiella pneumoniae; more than 32 µg/mL against Acinetobacter baumannii; more than 32 µg/mL against Pseudomonas aeruginosa. Also, the minimum inhibitory concentration (MIC) against Candida albicans and in the data set with Cryptococcus neoformans was more than 32 µg/mL each time. Also, the “growth inhibition (GI)” value in data set [21] is recorded as 70 - 90%. Also, the 50% cytotoxic concentration (CC50) in the data set on HEK293 and in the data set on HepG2 was more than 100 µM throughout.

With `O=c1c2nc([N+](=O)[O-])cn2ccn1Cc1ccc(F)cc1`, the IC50 in the data set with Giardia intestinalis [1] is 6.4 µM; in the data set on Giardia intestinalis [1] (read-out: pIC50 (converted)) it was 6.31 µM; in the data set on Entamoeba histolytica [19] (read-out: IC50) it was more than 50 µM; in data set [4] (read-out: IC50), 2.9 µM; in [4] (read-out: pIC50 (converted)) it was 3.16 µM. For the same compound, the MIC with Clostridioides difficile is more than 64 µg/mL; in [2] it was 1 µg/mL (≈ 3.47 µM); in data set [3] it was 2 µg/mL (≈ 6.94 µM); in the data set on Staphylococcus aureus, more than 32 µg/mL; in the data set with Escherichia coli, more than 32 µg/mL; with Klebsiella pneumoniae, more than 32 µg/mL. The MIC against Acinetobacter baumannii, in the data set on Pseudomonas aeruginosa, in the data set with Candida albicans and against Cryptococcus neoformans was more than 32 µg/mL each time. Also, the cytotoxic concentration (CC50) with HEK293 and in the data set on HepG2 was more than 100 µM in each case. Besides, the Stability in data set [10] is 99%; in data set [11], more than 99%; in data set [12] it was 98%; in data set [13] it was more than 99%. The compound also had a PPB in [14] of 82%.
